# Measured values from different studies.
# Compare with care: the assays were run in different laboratories.
SMILES,technique,sample,time,logP
C=CCN1CC[C@]23c4c5ccc(O)c4O[C@H]2[C@@H](OCCOCCOCCOCCOCCOCCOCCOC)CC[C@@]3(O)[C@H]1C5,,,,1.43
Nc1nc(-c2ccccc2)nc2[nH]nc(Nc3ccc(C(F)(F)F)cc3)c12,,,,2.85
N#Cc1[nH]nnc1-c1cccc(-c2cc(F)cc(C(F)(F)F)c2)c1,potentiometric,,,5.2
O=c1[nH]cc(F)c(=O)[nH]1,shake flask,water,24 h,-0.46
CC1=NN(CNC(=O)c2ccccc2)C(=O)C1=NNn1c(-c2ccccc2)nc2ccccc2c1=O,,,,4.09
Clc1cc2c(c3ncccc13)OCN(CCc1ccccc1)C2,,,,4.54
Cc1cc(Cl)cc(S(C)(=O)=O)c1NC(=O)c1cc(Br)nn1-c1ncccc1Cl,potentiometric,,,4.34
Nc1nc2[nH]cc(CCc3ccc(C(=O)N[C@@H](CCC(=O)O)C(=O)O)cc3)c2c(=O)[nH]1,,water,24 h,-0.842
CS(=O)(=O)N1CCN(Cc2cc3nc(-c4cccc5[nH]ncc45)nc(N4CCOCC4)c3s2)CC1,,,,3.22
C=C[C@H]1C[N@@]2CC[C@H]1C[C@@H]2[C@@H](O)c1ccnc2ccc(OC)cc12,,water,,2.84
CC1=NN(CNc2ccc(Cl)cc2)C(=O)C1=NNn1c(-c2ccccc2)nc2ccccc2c1=O,,,,5.1
CC(C)N1CCN(Cc2cnc(-c3cc(-c4cccc5[nH]ccc45)cc4[nH]ncc34)o2)CC1,,,,4.01
O=C1NN=C(N=Cc2ccccc2)C1=NNn1c(-c2ccccc2)nc2ccccc2c1=O,,,,3.39
CNCc1cc(-c2ccccc2F)n(S(=O)(=O)c2cccnc2)c1,,,,2.74
N#Cc1[nH]nnc1-c1cc(Cl)cc(/C=C/c2cccc(C(F)(F)F)c2)c1,potentiometric,,,5.4
CC1=NN(CNc2ccccc2[N+](=O)[O-])C(=O)C1=NNn1c(-c2ccccc2)nc2ccccc2c1=O,,,,5.08
